Measurements published in ChEMBL document CHEMBL2311491, “Development of new cyclic plasmin inhibitors with excellent potency and selectivity” (J Med Chem, 2013).

Tests used:
Prothrombin = Prothrombin (Homo sapiens, UniProt P00734); experiment: Inhibition of human thrombin using CH3SO2-D-Cha-Gly-Arg-pNA as substrate after 5 to 10 mins by micro plate reader analysis
Plasma kallikrein = Plasma kallikrein (Homo sapiens, UniProt P03952); experiment: Inhibition of human plasma kallikrein using H-D-Pro-Phe-Arg-pNA as substrate after 5 to 10 mins by micro plate reader analysis
[1] = target: Vitamin K-dependent protein C (Homo sapiens, UniProt P04070); experiment: Inhibition of human activated protein C using H-D-Lys(Cbz)-Pro-Arg-pNA as substrate after 5 to 10 mins by micro plate reader analysis
Vitamin K-dependent protein C, sequence (P04070 43-197 limits assumed): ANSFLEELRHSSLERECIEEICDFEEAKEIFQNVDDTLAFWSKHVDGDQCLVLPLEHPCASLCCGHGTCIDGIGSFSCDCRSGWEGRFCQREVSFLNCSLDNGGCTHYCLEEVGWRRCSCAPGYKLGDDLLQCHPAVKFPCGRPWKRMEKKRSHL
Vitamin K-dependent protein C, sequence (P04070 212-461 limits assumed): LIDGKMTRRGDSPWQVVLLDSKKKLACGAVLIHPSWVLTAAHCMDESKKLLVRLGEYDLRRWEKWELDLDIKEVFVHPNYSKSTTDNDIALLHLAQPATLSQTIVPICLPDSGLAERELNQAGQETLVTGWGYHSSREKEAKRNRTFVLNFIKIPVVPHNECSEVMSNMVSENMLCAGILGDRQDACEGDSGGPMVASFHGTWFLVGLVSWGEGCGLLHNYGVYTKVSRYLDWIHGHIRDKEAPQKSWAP

[2] = target: Tissue-type plasminogen activator (Homo sapiens, UniProt P00750); experiment: Inhibition of human tPA
Tissue-type plasminogen activator, sequence (P00750 whole entry): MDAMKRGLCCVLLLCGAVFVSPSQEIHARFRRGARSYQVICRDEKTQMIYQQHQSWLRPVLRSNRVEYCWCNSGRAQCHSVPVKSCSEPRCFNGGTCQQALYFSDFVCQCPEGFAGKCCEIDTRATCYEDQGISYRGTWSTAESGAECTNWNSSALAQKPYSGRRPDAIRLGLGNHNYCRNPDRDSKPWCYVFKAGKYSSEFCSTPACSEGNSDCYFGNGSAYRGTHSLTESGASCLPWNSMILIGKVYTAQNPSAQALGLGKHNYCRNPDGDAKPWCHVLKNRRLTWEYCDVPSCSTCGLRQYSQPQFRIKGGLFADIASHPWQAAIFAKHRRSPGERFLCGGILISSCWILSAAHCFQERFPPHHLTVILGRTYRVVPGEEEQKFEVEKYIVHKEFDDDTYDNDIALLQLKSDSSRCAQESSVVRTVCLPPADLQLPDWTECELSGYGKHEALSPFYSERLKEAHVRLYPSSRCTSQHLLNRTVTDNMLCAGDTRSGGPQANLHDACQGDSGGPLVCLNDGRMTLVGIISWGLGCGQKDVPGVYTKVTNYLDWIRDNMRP

Plasma [3] = experiment: Anticoagulant activity in human plasma assessed as tPA-induced fibrinolysis; format: functional; details: in the assay text read “Antifibrinolytic activity” for “Anticoagulant activity”
In short: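 tPA-induced fibrinolysis in human plasma. Value reported as EC200, the inhibitor concentration that doubles the clot-to-lysis time.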

[4] = target: L-type Ca channel, benzothiazepine site (Rattus norvegicus, UniProt P22002+P27732+Q02485); experiment: Displacement of [3H]diltiazem from wistar rat Ca channel L-type benzothiazepine receptor at 10 uM; details: probe [3H]diltiazem
In short: (§1)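 Radioligand binding to the ion channel with test compound at 10 μM. Result expressed as % binding; negative values are read as no binding. Assays run by a contract laboratory.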

[5] = target: Complement C1s subcomponent (Homo sapiens, UniProt P09871); experiment: Inhibition of human C1s
Complement C1s subcomponent, sequence (P09871 16-437 limits assumed): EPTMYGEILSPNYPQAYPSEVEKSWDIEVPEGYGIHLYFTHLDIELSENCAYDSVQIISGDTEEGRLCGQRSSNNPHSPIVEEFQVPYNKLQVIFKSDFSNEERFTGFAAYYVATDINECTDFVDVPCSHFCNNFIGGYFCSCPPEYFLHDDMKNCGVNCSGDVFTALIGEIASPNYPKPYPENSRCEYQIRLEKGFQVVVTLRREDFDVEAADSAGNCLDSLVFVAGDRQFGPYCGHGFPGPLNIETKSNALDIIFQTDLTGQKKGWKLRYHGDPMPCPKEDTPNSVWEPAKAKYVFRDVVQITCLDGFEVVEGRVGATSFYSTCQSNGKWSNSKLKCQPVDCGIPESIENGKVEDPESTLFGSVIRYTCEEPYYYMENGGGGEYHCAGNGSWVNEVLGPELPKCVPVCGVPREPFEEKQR
Complement C1s subcomponent, sequence (P09871 438-688 limits assumed): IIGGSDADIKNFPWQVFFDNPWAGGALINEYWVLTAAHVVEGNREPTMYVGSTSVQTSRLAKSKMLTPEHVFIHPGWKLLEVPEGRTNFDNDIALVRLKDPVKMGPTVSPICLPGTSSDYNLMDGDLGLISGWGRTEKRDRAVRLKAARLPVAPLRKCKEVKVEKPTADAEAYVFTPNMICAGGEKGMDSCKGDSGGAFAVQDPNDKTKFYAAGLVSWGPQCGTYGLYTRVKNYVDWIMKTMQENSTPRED

Kallikrein-1 = Kallikrein-1 (Homo sapiens, UniProt P06870); experiment: Inhibition of urinary kallikrein (unknown origin)
Plasminogen = Plasminogen (Homo sapiens, UniProt P00747); experiment: Inhibition of human plasmin protease domain using Tos-Gly-Pro-Lys-pNA as substrate by micro plate reader analysis
[6] = target: Cytochrome P450 1A2 (Homo sapiens) (UniProt P05177); experiment: Inhibition of human recombinant CYP1A2 expressed in Trichoplusia ni BTI-TN-5B1-4 cells preincubated for 15 mins measured after 45 mins by spectrofluorimetry
[7] = Metabolic stability in human liver microsomes assessed as degradation after 60 mins; format: ADME, Microsome; details: read-out: Drug degradation
Cytochrome P450 2C9 = Cytochrome P450 2C9 (Homo sapiens, UniProt P11712); experiment: Inhibition of human recombinant CYP2C9 expressed in Trichoplusia ni BTI-TN-5B1-4 cells preincubated for 15 mins measured after 45 mins by spectrofluorimetry; format: ADME, cell-based
Cytochrome P450 2C9, sequence (P11712 whole entry): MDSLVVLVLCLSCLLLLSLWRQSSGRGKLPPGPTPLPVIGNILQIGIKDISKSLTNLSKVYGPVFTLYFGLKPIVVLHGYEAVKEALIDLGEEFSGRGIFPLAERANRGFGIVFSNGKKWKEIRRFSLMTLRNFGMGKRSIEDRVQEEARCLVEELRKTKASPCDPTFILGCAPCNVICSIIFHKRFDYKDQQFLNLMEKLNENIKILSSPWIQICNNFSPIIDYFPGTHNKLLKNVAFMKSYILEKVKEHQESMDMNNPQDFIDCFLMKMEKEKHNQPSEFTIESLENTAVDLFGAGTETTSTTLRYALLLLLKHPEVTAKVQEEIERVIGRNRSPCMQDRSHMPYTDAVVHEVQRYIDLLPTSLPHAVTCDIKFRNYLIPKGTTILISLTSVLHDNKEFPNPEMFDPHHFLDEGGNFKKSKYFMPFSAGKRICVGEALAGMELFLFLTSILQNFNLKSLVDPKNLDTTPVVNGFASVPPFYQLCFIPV

Coagulation factor XI = Coagulation factor XI (Homo sapiens, UniProt P03951); experiment: Inhibition of human FXIa
Coagulation factor XI, sequence (P03951 19-387 limits assumed): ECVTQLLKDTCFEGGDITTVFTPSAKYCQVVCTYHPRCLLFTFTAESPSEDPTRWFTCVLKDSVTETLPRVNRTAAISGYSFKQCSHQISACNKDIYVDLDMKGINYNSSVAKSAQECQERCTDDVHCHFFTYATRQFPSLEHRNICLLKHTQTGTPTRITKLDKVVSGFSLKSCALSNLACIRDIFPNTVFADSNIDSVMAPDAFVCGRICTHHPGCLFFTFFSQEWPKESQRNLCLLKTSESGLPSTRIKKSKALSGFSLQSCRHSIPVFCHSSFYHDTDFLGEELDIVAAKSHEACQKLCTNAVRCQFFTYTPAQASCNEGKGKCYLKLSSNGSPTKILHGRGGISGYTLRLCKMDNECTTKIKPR
Coagulation factor XI, sequence (P03951 388-625 limits assumed): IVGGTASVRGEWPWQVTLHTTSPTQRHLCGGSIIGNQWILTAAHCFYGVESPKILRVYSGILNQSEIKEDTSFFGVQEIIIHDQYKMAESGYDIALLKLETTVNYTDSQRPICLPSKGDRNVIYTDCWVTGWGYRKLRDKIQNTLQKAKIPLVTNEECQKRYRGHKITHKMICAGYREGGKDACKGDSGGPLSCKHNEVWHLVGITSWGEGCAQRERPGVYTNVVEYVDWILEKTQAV

[8] = target: Cytochrome P450 2C19 (Homo sapiens) (UniProt P33261); experiment: Inhibition of human recombinant CYP2C19 expressed in Trichoplusia ni BTI-TN-5B1-4 cells preincubated for 15 mins measured after 30 mins by spectrofluorimetry
Cytochrome P450 2C19 (Homo sapiens), sequence (P33261 whole entry, looked up): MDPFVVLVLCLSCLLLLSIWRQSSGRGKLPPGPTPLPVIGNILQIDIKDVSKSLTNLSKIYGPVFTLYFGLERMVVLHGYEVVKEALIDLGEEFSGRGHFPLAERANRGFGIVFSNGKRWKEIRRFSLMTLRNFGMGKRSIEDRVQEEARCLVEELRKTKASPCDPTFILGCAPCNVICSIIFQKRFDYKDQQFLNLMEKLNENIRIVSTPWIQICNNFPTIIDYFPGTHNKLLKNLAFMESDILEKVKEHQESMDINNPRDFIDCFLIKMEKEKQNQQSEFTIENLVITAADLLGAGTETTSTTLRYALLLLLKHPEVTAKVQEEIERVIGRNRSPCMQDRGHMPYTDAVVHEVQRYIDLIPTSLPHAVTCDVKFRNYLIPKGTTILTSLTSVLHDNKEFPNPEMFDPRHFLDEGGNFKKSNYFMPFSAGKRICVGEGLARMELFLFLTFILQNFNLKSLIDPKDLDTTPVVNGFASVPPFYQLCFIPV

[9] = target: L-type Ca channel, phenylalkylamine site (Rattus norvegicus, UniProt P22002+P27732+Q02485); experiment: Displacement of [3H](-)-desmethoxyverapamil from wistar rat Ca channel L-type phenylalkylamine receptor at 10 uM; details: probe [3H](-)-desmethoxyverapamil; in short: as §1
Rattus norvegicus = species: Rattus norvegicus; experiment: Displacement of [3H]batrachotoxinin from wistar rat Na channel at 10 uM
In short: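 Single-point radioligand binding screen at 10 μM test compound, run by a contract lab under its own protocol. Read-out is percent binding, where negative values mean no binding.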

[10] = Fraction unbound in human plasma; format: ADME, cell-free
[11] = target: L-type Ca channel, dihydropyridine site (Rattus norvegicus, UniProt P22002+P27732+Q02485); experiment: Displacement of [3H]nitrendipine from wistar rat Ca channel L-type dihydropyridine receptor at 10 uM; details: probe [3H]nitrendipine; in short: as §1
Plasma [12] = experiment: Anticoagulant activity in human plasma assessed as concentration required to activated partial thromboplastin time; format: functional
In short: (§2)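 Clotting time measured in human plasma spiked with inhibitor. Value reported as EC200, the concentration that doubles the clotting time.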

Cytochrome P450 2D6 = Cytochrome P450 2D6 (Homo sapiens, UniProt P10635); experiment: Inhibition of human recombinant CYP2D6 expressed in Trichoplusia ni BTI-TN-5B1-4 cells preincubated for 15 mins measured after 45 mins by spectrofluorimetry; format: ADME, cell-based
[13] = target: Urokinase-type plasminogen activator (Homo sapiens, UniProt P00749); experiment: Inhibition of human uPA
[14] = target: Complement C1r subcomponent (Homo sapiens, UniProt P00736); experiment: Inhibition of human C1r
Complement C1r subcomponent, sequence (P00736 18-463 limits assumed): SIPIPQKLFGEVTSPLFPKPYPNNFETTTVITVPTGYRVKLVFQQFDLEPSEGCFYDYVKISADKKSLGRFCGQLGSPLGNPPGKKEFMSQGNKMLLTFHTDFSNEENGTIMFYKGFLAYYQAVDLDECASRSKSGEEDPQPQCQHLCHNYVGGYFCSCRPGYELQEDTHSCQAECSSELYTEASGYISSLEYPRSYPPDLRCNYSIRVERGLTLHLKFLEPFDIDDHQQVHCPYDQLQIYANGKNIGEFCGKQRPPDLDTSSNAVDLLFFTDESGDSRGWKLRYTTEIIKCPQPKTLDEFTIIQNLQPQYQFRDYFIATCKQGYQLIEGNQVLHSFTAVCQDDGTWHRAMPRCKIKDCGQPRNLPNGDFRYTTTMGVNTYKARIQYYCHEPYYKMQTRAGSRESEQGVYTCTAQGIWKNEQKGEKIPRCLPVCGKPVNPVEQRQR
Complement C1r subcomponent, sequence (P00736 464-705 limits assumed): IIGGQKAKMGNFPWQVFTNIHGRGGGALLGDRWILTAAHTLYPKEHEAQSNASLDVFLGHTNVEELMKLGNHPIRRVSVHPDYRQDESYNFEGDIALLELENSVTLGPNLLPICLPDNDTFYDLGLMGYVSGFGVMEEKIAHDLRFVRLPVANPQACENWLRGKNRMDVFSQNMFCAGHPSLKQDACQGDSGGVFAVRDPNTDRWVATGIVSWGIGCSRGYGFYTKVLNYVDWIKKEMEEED

Trypsin = Trypsin (Sus scrofa, UniProt P00761); experiment: Inhibition of pig trypsin using CH3SO2-D-Cha-Gly-Arg-pNA as substrate after 5 to 10 mins by micro plate reader analysis
Trypsin, sequence (P00761 whole entry): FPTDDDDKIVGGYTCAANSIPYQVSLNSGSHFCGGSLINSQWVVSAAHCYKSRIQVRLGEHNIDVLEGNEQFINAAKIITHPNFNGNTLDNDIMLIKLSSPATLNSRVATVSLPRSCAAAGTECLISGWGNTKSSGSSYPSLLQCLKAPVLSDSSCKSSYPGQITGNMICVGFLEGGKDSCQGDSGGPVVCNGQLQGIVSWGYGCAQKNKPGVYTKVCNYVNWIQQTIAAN

Plasma [15] = experiment: Anticoagulant activity in human plasma assessed as concentration required to prothrombin time; format: functional; in short: as §2
Coagulation factor IX = Coagulation factor IX (Homo sapiens, UniProt P00740); experiment: Inhibition of human FIXa
Coagulation factor IX, sequence (P00740 47-191 limits assumed): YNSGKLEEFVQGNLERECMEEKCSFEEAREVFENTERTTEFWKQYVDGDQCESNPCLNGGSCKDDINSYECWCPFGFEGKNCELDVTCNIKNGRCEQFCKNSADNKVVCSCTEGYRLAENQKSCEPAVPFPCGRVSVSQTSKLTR
Coagulation factor IX, sequence (P00740 227-461 limits assumed): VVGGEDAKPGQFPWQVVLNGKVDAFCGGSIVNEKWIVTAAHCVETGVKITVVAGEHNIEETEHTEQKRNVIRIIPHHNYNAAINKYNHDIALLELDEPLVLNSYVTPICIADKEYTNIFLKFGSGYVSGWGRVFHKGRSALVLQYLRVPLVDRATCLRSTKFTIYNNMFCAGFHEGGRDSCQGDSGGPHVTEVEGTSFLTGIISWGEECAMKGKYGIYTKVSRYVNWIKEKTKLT

hERG (KCNH2) = hERG (KCNH2) (Homo sapiens, UniProt Q12809); experiment: Displacement of [3H]astemizole from human ERG channel at 10 uM; details: probe [3H]astemizole; in short: as §1
Coagulation factor XII = Coagulation factor XII (Homo sapiens, UniProt P00748); experiment: Inhibition of human FXIIa
[16] = Thermodynamic solubility of the compound in 0.9% saline; format: physicochemical; details: read-out: Therm_solubility
Cytochrome P450 3A4 = Cytochrome P450 3A4 (Homo sapiens, UniProt P08684); experiment: Inhibition of human recombinant CYP3A4 expressed in Trichoplusia ni BTI-TN-5B1-4 cells preincubated for 15 mins measured after 30 mins by spectrofluorimetry; format: ADME, cell-based
Coagulation factor X = Coagulation factor X (Homo sapiens, UniProt P00742); experiment: Inhibition of human factor Xa using CH3OCO-D-Cha-Gly-Arg-pNA as substrate after 5 to 10 mins by micro plate reader analysis
Plasma [17] = experiment: Anticoagulant activity in human plasma assessed as concentration required to thrombin time; format: functional; in short: as §2
Serine protease 1 = Serine protease 1 (Homo sapiens, UniProt P07477); experiment: Inhibition of human trypsin
Serine protease 1, sequence (P07477 whole entry): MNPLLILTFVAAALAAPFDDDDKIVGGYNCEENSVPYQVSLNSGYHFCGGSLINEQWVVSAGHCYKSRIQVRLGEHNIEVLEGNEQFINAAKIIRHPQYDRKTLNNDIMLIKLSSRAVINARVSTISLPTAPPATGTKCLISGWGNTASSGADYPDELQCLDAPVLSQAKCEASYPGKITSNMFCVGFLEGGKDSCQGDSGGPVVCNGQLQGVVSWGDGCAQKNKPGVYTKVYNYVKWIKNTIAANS

N=C(N)c1ccc(CNC(=O)[C@@H]2Cc3ccc(cc3)NC(=O)CCN3CCN(CCC(=O)Nc4ccc(cc4)C[C@@H](NS(=O)(=O)Cc4ccccc4)C(=O)N2)CC3)cc1.O=C(O)C(F)(F)F
Ki (Prothrombin): 26.4 µM
Ki (Plasma kallikrein): 1 µM
Ki [1]: > 15 µM
Ki [2]: > 40 µM
EC200 (Plasma [3]): 180 nM
inhibition at 10 µM [4]: -4%
Ki [5]: > 35 µM
Ki (Kallikrein-1): 10 µM
Ki (Plasminogen): 0.0002 µM
IC50 [6]: > 100 µM
metabolised at 1 h [7]: 2%
IC50 (Cytochrome P450 2C9): > 100 µM
Ki (Coagulation factor XI): 3.37 µM
IC50 [8]: > 100 µM
inhibition at 10 µM [9]: 3%
inhibition (Rattus norvegicus): 27%
fraction unbound [10]: 0.67
inhibition at 10 µM [11]: -5%
EC200 (Plasma [12]): >100 µM
IC50 (Cytochrome P450 2D6): > 10 µM
Ki [13]: 6.5 µM
Ki [14]: > 35 µM
Ki (Trypsin): 0.0383 µM
EC200 (Plasma [15]): >100 µM
Ki (Coagulation factor IX): > 5 µM
inhibition at 10 µM (hERG (KCNH2)): 4%
Ki (Coagulation factor XII): > 20 µM
solubility thermodynamic [16]: > 2000 µg/mL
IC50 (Cytochrome P450 3A4): > 10 µM
Ki (Coagulation factor X): 25 µM
EC200 (Plasma [17]): >100 µM
Ki (Serine protease 1): 0.0084 µM
